Measured values reported in ChEMBL document CHEMBL2176883, “Aminopiperidine sulfonamide Cav2.2 channel inhibitors for the treatment of chronic pain” (J Med Chem, 2012).

How the values were obtained:
[1] = Drug metabolism in Sprague-Dawley rat assessed as parent compound level in blood at 10 mg/kg, po after 8 hrs; format: ADME, organism-based; parameters: dose 10 mg/kg, route oral; conditions: read-out: Drug metabolism
Procedure, shortened: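 Male Sprague-Dawley rats were given a 10 mg/kg oral dose. Parent and metabolite concentrations were measured in whole blood and brain over time, including 8 h postdose.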

[2] = target: T1, Voltage-dependent N-type calcium channel subunit alpha-1B (Homo sapiens, UniProt Q00975); test: Inhibition of human Cav2.2 expressed CBK cells assessed as inhibition of channel current at <1 uM at holding membrane potential -40 mV by conventional patch clamp electrophysiology assay
T1 sequence (Q00975 whole entry, looked up): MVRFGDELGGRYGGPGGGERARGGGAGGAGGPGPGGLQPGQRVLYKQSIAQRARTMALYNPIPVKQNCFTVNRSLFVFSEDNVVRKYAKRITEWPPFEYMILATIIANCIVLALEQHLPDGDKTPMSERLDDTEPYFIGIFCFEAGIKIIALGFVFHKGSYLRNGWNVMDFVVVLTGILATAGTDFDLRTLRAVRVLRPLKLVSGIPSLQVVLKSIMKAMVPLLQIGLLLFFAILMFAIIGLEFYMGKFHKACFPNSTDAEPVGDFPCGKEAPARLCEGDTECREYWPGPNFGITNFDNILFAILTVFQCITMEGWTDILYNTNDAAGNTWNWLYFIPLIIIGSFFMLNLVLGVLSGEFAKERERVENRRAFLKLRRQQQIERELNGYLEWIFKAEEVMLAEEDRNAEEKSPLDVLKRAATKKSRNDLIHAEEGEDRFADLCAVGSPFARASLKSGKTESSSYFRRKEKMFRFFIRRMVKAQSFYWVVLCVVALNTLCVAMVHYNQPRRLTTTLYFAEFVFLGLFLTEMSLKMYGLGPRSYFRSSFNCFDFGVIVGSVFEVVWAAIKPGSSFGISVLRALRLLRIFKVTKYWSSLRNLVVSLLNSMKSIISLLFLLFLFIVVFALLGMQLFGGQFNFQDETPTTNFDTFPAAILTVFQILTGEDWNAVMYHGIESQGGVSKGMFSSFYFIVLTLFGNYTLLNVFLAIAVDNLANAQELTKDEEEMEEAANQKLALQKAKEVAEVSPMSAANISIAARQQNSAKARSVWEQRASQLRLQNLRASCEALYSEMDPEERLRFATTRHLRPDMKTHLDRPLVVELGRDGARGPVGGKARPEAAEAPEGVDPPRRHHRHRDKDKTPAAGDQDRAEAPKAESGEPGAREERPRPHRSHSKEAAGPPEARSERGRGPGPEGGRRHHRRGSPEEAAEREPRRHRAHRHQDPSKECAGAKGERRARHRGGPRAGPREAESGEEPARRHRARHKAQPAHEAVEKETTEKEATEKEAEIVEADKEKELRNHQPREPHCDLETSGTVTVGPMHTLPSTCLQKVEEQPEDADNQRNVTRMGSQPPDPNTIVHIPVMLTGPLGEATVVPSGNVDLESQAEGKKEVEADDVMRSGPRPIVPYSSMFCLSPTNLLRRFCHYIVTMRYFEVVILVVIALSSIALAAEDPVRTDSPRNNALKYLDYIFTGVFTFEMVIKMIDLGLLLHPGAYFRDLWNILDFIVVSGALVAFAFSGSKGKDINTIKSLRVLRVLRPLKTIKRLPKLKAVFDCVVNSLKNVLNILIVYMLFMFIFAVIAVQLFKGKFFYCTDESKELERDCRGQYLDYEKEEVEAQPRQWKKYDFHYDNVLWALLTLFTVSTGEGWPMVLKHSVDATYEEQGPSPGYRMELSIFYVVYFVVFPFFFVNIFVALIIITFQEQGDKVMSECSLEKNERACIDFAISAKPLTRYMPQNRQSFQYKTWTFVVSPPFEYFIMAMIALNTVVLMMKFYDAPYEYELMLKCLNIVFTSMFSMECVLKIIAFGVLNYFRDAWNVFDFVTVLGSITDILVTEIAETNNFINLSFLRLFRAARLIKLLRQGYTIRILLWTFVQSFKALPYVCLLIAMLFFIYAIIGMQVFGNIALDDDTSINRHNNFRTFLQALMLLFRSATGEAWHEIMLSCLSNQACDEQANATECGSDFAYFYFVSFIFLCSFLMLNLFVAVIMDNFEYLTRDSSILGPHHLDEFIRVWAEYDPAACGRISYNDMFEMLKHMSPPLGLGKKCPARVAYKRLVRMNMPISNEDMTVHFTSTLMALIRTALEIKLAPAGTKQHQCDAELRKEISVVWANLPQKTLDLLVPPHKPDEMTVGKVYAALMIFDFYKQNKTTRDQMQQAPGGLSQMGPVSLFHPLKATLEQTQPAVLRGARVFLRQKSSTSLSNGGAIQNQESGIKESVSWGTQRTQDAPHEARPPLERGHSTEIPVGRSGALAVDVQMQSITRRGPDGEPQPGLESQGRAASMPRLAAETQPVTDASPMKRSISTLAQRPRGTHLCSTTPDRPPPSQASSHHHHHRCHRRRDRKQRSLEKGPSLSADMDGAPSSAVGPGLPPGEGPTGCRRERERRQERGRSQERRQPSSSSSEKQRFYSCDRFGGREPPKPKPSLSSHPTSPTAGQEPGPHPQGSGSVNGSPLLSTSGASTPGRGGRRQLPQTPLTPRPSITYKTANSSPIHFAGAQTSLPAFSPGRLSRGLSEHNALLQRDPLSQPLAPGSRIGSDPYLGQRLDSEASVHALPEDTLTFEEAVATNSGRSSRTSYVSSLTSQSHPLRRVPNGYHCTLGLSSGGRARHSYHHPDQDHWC
Procedure, shortened: (§1)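 Cav2.2 current block was measured at a depolarized (−40 mV) or hyperpolarized (−90 mV) potential. At −40 mV, n = 2, 3, 4 and 1 at 0.3, 1, 3 and 10 μM. At −90 mV, n = 4 and 6 at 3 and 10 μM. Values are mean ± SEM.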

Mus musculus [3] = test: Antinociceptive activity in Cav2.2 deficient mouse SNL neuropathic pain model assessed as reversal of mechanical allodynia at 30 mg/kg, po after 2 hrs; format: functional
Procedure, shortened: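 Cav2.2+/+ and Cav2.2−/− mice underwent spinal nerve ligation, then got a single 30 mg/kg oral dose. Mechanical allodynia was scored 2 h postdose.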

Mus musculus [4] = test: Antinociceptive activity in Cav2.2 expressing wild type mouse assessed as reversal of complete Freund's adjuvant-induced pain at 30 mg/kg, po after 2 hrs; format: functional
Cav1.2 [5] = target: T2, Cav1.2 (Homo sapiens, UniProt Q13936); test: Inhibition of Cav1.2 assessed as inhibition of calcium flux at 3 uM by cell based FLIPR assay
T2 sequence (Q13936 whole entry): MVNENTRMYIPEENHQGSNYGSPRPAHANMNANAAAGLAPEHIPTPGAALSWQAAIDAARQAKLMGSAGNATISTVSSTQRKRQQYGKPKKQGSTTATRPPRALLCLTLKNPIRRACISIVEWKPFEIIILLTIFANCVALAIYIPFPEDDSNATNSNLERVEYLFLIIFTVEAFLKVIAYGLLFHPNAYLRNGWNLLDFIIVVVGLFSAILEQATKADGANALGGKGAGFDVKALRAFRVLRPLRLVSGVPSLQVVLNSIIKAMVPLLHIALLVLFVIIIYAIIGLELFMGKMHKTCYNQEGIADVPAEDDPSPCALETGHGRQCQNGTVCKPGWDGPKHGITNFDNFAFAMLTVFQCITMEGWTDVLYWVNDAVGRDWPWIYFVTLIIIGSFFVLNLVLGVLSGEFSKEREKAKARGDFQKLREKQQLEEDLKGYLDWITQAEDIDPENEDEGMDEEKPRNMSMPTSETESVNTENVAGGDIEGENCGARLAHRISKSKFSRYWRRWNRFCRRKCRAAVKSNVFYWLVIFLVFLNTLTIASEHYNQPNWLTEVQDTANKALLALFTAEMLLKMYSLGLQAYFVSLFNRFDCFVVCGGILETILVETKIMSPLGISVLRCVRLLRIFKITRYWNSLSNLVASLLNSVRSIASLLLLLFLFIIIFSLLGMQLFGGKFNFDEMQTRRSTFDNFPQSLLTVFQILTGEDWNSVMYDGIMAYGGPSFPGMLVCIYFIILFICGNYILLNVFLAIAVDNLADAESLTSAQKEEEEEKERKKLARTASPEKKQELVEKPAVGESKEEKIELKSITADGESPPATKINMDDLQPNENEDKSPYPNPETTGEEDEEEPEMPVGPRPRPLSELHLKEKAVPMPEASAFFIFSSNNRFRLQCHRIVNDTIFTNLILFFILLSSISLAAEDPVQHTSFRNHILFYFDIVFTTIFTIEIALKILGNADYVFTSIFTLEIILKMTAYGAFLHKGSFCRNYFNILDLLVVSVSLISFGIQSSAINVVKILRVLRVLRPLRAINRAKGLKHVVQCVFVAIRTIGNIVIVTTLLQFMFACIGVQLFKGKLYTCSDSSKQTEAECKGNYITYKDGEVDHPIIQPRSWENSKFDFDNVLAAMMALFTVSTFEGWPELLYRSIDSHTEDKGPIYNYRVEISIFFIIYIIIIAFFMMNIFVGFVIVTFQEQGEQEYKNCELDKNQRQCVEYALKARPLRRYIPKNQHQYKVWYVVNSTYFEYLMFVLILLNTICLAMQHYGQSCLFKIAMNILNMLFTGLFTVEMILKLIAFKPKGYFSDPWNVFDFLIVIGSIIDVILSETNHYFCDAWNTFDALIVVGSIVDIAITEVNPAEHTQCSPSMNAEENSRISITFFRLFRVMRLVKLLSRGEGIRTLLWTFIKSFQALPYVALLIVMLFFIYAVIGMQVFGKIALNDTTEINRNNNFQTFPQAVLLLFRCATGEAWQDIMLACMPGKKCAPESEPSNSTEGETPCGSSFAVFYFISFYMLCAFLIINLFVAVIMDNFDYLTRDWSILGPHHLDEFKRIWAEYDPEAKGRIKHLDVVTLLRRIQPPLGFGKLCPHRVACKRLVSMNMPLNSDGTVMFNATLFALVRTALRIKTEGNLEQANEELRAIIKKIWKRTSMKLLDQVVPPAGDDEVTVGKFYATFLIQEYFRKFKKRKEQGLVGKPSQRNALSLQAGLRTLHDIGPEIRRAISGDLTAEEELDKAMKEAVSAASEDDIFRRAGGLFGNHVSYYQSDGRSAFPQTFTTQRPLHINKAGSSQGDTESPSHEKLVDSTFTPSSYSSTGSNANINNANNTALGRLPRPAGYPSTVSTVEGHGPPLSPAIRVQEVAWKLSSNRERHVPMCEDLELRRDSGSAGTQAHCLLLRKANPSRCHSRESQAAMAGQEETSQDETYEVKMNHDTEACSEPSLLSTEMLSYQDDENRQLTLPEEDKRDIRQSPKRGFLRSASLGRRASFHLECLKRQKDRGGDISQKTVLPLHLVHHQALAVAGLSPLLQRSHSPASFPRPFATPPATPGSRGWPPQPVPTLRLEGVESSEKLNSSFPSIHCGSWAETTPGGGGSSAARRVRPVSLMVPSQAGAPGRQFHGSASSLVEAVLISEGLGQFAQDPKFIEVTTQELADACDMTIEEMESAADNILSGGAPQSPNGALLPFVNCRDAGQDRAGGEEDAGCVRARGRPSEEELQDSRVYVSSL
Procedure, shortened: (§2)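 Cav1.2 counterscreen using a related calcium-influx FLIPR assay, run as % inhibition at single concentrations or as a titration.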

Rattus norvegicus [6] = test: Antinociceptive activity in po dosed rat assessed as reversal of complete Freund's adjuvant-induced pain after 3 hrs; format: functional, organism-based
Procedure, shortened: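 In the rat CFA inflammatory pain model, compound was given orally at 30 mg/kg and allodynia was read at 1 and 3 h postdose. Average % reversal = (postdose − predose)/(preinjury − predose) for each rat, n = 6. Plasma exposure at 3 h was measured in satellite rats (n = 2).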

[7] = Plasma concentration rat at 100 mg/kg, po after 3 hrs; format: ADME, organism-based; parameters: dose 100 mg/kg, route oral
Procedure, shortened: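 Rat rota-rod motor coordination study; single 100 mg/kg oral dose; plasma and brain exposure determined 3 h postdose.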

[8] = Plasma concentration in vagotomized dog at 10 mg/kg, iv after 90 mins; format: ADME, organism-based, Canis lupus familiaris; parameters: dose 10 mg/kg, route intravenous
Procedure, shortened: (§3)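 Anesthetized, vagotomized dogs; intravenous infusion in sequential rising doses of 1, 3 and 10 mg/kg (cumulative); plasma exposure sampled at indicated time points, n = 3.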

PXR = target: T3, PXR (Homo sapiens, UniProt O75469); test: Activation of PXR at 10 uM relative to control; conditions: read-out: max activation
T3 sequence (O75469 whole entry): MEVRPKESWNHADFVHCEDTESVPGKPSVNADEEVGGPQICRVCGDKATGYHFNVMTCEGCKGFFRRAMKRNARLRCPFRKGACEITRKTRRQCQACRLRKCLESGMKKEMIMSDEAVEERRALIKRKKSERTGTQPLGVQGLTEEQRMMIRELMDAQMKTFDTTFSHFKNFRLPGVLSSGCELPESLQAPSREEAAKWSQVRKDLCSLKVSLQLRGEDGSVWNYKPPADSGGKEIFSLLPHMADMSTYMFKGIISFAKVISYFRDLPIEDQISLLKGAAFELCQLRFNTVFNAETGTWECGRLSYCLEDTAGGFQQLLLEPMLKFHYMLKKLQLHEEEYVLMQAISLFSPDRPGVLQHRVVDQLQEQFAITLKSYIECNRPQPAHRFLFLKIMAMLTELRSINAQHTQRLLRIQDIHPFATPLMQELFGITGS

Rattus norvegicus [9] = test: Antinociceptive activity in rat assessed as reversal of complete Freund's adjuvant-induced pain at 10 mg/kg, po after 3 hrs; format: functional
Procedure, shortened: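 Rats had complete Freund's adjuvant-induced inflammatory pain and got oral dosing. Allodynia was read at 1 and 3 h postdose. Percent reversal per rat = (postdose − predose)/(preinjury − predose). Groups had at least six animals, reported as mean + SEM.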

[10] = Plasma concentration in rat complete Freund's adjuvant-induced pain model at 30 mg/kg, po after 3 hrs; format: ADME, organism-based; parameters: dose 30 mg/kg, route oral
Procedure, shortened: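 Satellite rats in CFA inflammatory pain study, 30 mg/kg po; plasma exposure (μM) at 3 h, n = 2, standard deviation.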

[11] = Plasma concentration in vagotomized dog at 3 mg/kg, iv after 60 mins; format: ADME, organism-based, Canis lupus familiaris; parameters: dose 3 mg/kg, route intravenous; procedure, shortened: as §3
[12] = Tmax in rat at 3 mg/kg; format: ADME, organism-based; parameters: dose 3 mg/kg; conditions: in vivo
Procedure, shortened: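 Rat pharmacokinetics: 3 mg/kg po arm alongside 1 mg/kg iv; tmax from oral arm, half-life from iv dosing.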

[13] = target: T4, Nuclear receptor subfamily 1 group I member 2 (Homo sapiens, UniProt O75469); test: Activation of PXR
T4 sequence (O75469 whole entry): T3 sequence (O75469 whole entry)
Procedure, shortened: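 PXR activation read as EC50, with maximal activation given as % at 10 μM.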

[14] = target: T1, Voltage-dependent N-type calcium channel subunit alpha-1B; test: Inhibition of human Cav2.2 expressed CBK cells assessed as inhibition of channel current at 10 uM at holding membrane potential -90 mV by conventional patch clamp electrophysiology assay; procedure, shortened: as §1
Cav1.2 [15] = target: T2, Cav1.2; test: Inhibition of Cav1.2 assessed as inhibition of calcium flux at 1 uM by cell based FLIPR assay; procedure, shortened: as §2

Structure (SMILES): CS(=O)(=O)c1ccc(F)cc1C(=O)N1CCC(N(C2CC2)S(=O)(=O)c2cccc(C(F)(F)F)c2)CC1
- concentration at 8 h [1]: 0.31 µM
- inhibition [2]: > 50%
- Activity (Mus musculus [3]): 9%
- Activity (Mus musculus [4]): 35%
- inhibition at 3 µM (Cav1.2 [5]): 34%
- Activity (Rattus norvegicus [6]): Dose-dependent effect
- concentration at 3 h [7]: 9.5 µM
- concentration at 1.5 h [8]: 20.4 µM
- Emax at 10 µM (PXR): 124%
- Activity (Rattus norvegicus [9]): 49%
- concentration at 3 h [10]: 1.6 µM
- concentration at 1 h [11]: 5.79 µM
- Tmax [12]: 1.7 h
- EC50 [13]: 430 nM
- inhibition [14]: 43%
- inhibition at 1 µM (Cav1.2 [15]): 18%
